ChEMBL document CHEMBL2016552, “Pyrazine-based Syk kinase inhibitors” (Bioorg Med Chem Lett, 2012)
≈ marks a conversion by molar mass, not a printed value. Values belong to the molecule of their own block, whether it stands above or below them.

Assays:
LAD2 [1] = assay: Inhibition of IgE-mediated human LAD2 cell degranulation assessed as beta-hexosaminidase release using p-nitrophenyl-N-acetyl-D-glucosamide as substrate preincubated for 30 mins measured 90 mins after substrate addition by spectrophotometric analysis
[2] = target: Tyrosine-protein kinase SYK (Homo sapiens, UniProt P43405); assay: Inhibition of human recombinant […] using poly-GT as substrate and [33P]ATP after 40 mins by beta counting
LAD2 [3] = assay: Inhibition of IgE-mediated human LAD2 cell degranulation assessed as beta-hexosaminidase release using p-nitrophenyl-N-acetyl-D-glucosamide as substrate at 1 uM preincubated for 30 mins measured 90 mins after substrate addition by spectrophotometric analysis; assay type: functional
Outline: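 LAD2 mast cells sensitised overnight (37°, 5% CO2) in StemPro-34 with 2 mM glutamine and 100 ng/ml SCF plus 100 ng/ml biotin-IgE. Cells washed into release buffer (0.025% BSA), 10,000/well, compound 30 min, then streptavidin 125 ng/ml for 30 min. Supernatants and freeze-thaw lysates incubated with 1 mM substrate (citrate, pH 4.5) 90 min at 37°C. Stopped with 0.4 M glycine pH 10.0; A405 read.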

[4] = Apparent permeability across basolateral to apical side in human Caco2 cells; assay type: ADME, cell-based; conditions: Caco-2
[5] = target: Tyrosine-protein kinase Fyn (Homo sapiens) (UniProt P06241); conditions: 1 uM
[6] = target: Glycogen synthase kinase-3 alpha (Homo sapiens) (UniProt P49840); conditions: 1 uM
[7] = target: T1, Tyrosine-protein kinase Lyn (Homo sapiens, UniProt P07948); conditions: 1 uM
[8] = target: Serine/threonine-protein kinase pim-1 (Homo sapiens) (UniProt P11309); conditions: 1 uM
[9] = target: MAP kinase-activated protein kinase 5 (Homo sapiens) (UniProt Q8IW41); conditions: 1 uM
[10] = target: Protein-tyrosine kinase 2-beta (Homo sapiens) (UniProt Q14289); conditions: 1 uM
Sequence of Protein-tyrosine kinase 2-beta (Homo sapiens) (Q14289 whole entry, looked up): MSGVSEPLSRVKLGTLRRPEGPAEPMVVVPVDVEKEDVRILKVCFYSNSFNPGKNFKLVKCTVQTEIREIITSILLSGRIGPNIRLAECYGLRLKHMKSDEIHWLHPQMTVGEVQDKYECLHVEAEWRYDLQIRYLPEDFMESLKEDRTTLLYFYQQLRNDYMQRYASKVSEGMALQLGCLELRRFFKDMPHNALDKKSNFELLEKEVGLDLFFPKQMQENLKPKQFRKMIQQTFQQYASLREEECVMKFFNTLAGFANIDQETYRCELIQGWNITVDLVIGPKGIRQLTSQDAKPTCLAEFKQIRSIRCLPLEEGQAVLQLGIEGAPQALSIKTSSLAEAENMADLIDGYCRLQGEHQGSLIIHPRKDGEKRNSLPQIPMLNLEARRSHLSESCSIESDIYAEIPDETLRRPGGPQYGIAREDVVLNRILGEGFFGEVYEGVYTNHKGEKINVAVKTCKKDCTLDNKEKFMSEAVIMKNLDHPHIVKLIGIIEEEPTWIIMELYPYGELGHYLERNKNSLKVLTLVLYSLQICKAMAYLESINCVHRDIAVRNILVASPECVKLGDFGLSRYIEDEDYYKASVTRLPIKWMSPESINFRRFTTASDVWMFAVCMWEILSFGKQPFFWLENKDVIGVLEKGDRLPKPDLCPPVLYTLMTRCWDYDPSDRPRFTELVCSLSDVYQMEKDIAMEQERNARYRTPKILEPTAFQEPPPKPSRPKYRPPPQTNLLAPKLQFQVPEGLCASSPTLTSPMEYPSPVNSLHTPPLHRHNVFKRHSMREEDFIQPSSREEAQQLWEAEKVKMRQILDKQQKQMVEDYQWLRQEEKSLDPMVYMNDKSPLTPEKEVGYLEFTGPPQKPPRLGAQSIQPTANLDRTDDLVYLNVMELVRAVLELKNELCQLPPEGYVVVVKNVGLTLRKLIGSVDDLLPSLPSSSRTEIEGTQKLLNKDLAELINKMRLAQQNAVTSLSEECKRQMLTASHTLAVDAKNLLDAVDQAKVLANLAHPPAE

[11] = target: Tyrosine-protein kinase BTK (Homo sapiens) (UniProt Q06187); conditions: 1 uM
Sequence of Tyrosine-protein kinase BTK (Homo sapiens) (Q06187 whole entry): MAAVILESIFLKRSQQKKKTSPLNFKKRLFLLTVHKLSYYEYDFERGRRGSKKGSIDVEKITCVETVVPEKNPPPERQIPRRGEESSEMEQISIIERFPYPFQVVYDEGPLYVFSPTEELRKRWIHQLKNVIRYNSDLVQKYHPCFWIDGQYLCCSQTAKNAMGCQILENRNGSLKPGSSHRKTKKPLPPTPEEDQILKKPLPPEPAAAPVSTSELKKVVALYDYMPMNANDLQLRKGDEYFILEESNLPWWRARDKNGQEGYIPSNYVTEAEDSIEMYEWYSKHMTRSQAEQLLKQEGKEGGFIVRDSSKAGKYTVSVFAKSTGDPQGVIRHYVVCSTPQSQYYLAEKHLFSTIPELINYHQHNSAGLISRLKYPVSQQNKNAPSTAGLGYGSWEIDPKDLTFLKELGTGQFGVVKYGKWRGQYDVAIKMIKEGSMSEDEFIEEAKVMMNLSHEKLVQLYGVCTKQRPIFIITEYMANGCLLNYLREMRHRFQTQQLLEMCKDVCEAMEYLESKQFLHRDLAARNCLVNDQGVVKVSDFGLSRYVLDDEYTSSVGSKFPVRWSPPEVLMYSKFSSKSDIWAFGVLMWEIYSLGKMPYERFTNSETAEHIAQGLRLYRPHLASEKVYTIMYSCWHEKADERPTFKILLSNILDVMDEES

CHO = assay: Cytotoxicity against CHO cells; assay type: cell-based, Cricetulus griseus; conditions: chinese hamster
[12] = target: Mitogen-activated protein kinase 10 (Homo sapiens) (UniProt P53779); conditions: 1 uM
[13] = target: Focal adhesion kinase 1 (Homo sapiens) (UniProt Q05397); conditions: 1 uM
Sequence of Focal adhesion kinase 1 (Homo sapiens) (Q05397 2-1052 limits assumed): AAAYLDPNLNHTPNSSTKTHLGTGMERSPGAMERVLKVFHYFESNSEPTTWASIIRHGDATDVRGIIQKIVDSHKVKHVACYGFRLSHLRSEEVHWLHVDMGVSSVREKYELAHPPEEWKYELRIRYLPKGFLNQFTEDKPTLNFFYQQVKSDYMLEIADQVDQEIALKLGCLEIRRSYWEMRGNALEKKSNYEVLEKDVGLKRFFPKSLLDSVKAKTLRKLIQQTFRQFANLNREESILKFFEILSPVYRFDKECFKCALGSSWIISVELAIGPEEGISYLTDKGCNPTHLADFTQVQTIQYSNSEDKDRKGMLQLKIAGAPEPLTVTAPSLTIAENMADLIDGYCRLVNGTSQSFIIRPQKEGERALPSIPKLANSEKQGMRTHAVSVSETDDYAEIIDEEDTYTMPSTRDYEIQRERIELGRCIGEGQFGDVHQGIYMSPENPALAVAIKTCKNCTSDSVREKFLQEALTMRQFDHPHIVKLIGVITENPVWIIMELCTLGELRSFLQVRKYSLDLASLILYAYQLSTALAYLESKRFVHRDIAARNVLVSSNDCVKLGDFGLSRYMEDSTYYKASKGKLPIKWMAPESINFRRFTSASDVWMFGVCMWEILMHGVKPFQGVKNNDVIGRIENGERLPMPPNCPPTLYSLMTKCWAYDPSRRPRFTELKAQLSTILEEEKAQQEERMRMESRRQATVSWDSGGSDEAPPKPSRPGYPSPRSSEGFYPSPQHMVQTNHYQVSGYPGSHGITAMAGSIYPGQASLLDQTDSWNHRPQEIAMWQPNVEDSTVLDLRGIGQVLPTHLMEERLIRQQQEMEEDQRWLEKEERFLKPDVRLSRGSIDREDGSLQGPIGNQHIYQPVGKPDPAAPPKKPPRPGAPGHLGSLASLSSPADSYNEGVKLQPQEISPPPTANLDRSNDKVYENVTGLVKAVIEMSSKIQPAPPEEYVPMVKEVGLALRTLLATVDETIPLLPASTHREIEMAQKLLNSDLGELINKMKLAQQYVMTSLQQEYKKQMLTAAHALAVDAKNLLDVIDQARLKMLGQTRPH

[14] = target: Tyrosine-protein kinase ZAP-70 (Homo sapiens) (UniProt P43403); conditions: 1 uM
[15] = target: Tyrosine-protein kinase HCK (Homo sapiens) (UniProt P08631); conditions: 1 uM
[16] = target: Tyrosine-protein kinase JAK3 (Homo sapiens) (UniProt P52333); conditions: 1 uM
[17] = target: Aurora kinase A (Homo sapiens) (UniProt O14965); conditions: 1 uM
[18] = target: Protein kinase C beta type (Homo sapiens) (UniProt P05771); conditions: 1 uM
[19] = Aqueous solubility of the compound at pH 7.4; assay type: physicochemical
[20] = target: Macrophage colony-stimulating factor 1 receptor (Homo sapiens) (UniProt P07333); conditions: 1 uM
[21] = target: Ribosomal protein S6 kinase alpha-6 (Homo sapiens) (UniProt Q9UK32); conditions: 1 uM
[22] = target: Casein kinase I isoform delta (Homo sapiens) (UniProt P48730); conditions: 1 uM
[23] = target: Receptor-type tyrosine-protein kinase FLT3 (Homo sapiens) (UniProt P36888); conditions: 1 uM
Sequence of Receptor-type tyrosine-protein kinase FLT3 (Homo sapiens) (P36888 whole entry): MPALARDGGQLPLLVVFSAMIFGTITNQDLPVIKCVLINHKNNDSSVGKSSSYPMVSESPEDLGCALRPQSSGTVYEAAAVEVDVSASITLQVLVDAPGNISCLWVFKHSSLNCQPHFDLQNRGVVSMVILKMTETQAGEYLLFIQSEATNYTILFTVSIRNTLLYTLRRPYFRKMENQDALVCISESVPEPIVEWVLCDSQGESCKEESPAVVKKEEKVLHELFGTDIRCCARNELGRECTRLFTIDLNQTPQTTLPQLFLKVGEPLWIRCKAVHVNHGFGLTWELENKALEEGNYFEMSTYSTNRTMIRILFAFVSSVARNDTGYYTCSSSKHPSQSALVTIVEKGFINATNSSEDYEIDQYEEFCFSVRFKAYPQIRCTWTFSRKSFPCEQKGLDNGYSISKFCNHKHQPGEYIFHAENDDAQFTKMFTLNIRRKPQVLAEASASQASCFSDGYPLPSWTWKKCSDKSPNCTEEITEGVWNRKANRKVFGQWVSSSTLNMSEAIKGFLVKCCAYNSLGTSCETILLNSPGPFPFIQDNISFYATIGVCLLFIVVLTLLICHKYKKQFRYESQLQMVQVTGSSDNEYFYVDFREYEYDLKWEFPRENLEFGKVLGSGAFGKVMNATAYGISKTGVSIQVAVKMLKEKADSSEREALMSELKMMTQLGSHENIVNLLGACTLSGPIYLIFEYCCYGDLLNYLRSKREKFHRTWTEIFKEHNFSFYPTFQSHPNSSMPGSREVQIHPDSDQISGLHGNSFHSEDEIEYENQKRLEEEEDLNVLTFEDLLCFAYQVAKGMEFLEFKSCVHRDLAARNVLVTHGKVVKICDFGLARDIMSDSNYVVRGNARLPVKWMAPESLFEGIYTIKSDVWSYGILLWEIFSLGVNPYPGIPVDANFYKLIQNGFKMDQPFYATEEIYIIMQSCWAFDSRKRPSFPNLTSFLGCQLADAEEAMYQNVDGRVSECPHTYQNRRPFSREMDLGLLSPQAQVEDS

[24] = target: High affinity nerve growth factor receptor (Homo sapiens) (UniProt P04629); conditions: 1 uM
[25] = target: Tyrosine-protein kinase Lck (Homo sapiens) (UniProt P06239); conditions: 1 uM
[26] = target: Proto-oncogene tyrosine-protein kinase Src (Homo sapiens) (UniProt P12931); conditions: 1 uM
[27] = target: Mitogen-activated protein kinase kinase kinase 7 (TAK1) (Homo sapiens) (UniProt O43318); conditions: 1 uM
[28] = target: Protein kinase C epsilon type (Homo sapiens) (UniProt Q02156); conditions: 1 uM
[29] = Lipophilicity, log D of the compound at pH 7.4; assay type: physicochemical; conditions: buffer
[30] = target: Tyrosine-protein kinase Yes (Homo sapiens) (UniProt P07947); conditions: 1 uM
[31] = target: Tyrosine-protein kinase ITK/TSK (Homo sapiens) (UniProt Q08881); conditions: 1 uM
Sequence of Tyrosine-protein kinase ITK/TSK (Homo sapiens) (Q08881 whole entry): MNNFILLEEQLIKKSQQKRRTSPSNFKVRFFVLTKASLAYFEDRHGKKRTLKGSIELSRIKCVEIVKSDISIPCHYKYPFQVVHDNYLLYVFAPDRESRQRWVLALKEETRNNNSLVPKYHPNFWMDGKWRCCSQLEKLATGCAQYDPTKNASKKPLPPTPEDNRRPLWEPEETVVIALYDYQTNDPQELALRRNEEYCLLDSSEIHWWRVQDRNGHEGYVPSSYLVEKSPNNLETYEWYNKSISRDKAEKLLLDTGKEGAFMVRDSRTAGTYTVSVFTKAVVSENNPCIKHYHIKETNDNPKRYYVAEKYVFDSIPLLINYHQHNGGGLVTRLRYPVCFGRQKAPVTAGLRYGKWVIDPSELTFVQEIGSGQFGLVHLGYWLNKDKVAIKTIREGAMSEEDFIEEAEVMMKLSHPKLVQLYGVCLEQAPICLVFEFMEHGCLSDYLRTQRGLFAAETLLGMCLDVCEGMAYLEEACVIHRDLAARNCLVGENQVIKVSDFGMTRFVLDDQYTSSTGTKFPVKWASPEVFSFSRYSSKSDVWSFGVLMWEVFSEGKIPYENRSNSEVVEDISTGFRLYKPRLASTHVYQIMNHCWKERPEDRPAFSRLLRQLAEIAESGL

[32] = target: Glycogen synthase kinase-3 beta (Homo sapiens) (UniProt P49841); conditions: 1 uM
[33] = target: ALK tyrosine kinase receptor (Homo sapiens) (UniProt Q9UM73); conditions: 1 uM
[34] = target: Proto-oncogene tyrosine-protein kinase receptor Ret (Homo sapiens) (UniProt P07949); conditions: 1 uM
[35] = target: Hepatocyte growth factor receptor (Homo sapiens) (UniProt P08581); conditions: 1 uM
[36] = Apparent permeability across apical to basolateral side in human Caco2 cells; assay type: ADME, cell-based; conditions: Caco-2
[37] = target: Fibroblast growth factor receptor 3 (Homo sapiens) (UniProt P22607); conditions: 1 uM
[38] = target: T1, Tyrosine-protein kinase Lyn; assay: Inhibition of human Lyn
[39] = target: Calcium/calmodulin-dependent protein kinase type II subunit delta (Homo sapiens) (UniProt Q13557); conditions: 1 uM
[40] = target: 3-phosphoinositide-dependent protein kinase 1 (Homo sapiens) (UniProt O15530); conditions: 1 uM
[41] = target: Cyclin-dependent kinase 1/cyclin B1 (Homo sapiens) (UniProt P06493+P14635); conditions: 1 uM
Sequence of Cyclin-dependent kinase 1/cyclin B1 (Homo sapiens) (P06493 whole entry, looked up): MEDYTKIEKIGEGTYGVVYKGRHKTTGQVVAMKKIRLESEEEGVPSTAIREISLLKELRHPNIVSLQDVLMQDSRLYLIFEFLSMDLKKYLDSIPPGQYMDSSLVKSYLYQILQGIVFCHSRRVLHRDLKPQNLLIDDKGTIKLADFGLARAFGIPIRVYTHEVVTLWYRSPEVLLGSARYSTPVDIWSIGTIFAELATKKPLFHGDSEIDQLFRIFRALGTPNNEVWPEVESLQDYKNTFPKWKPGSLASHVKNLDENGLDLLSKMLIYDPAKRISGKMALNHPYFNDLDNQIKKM
Sequence of Cyclin-dependent kinase 1/cyclin B1 (Homo sapiens) (P14635 whole entry, looked up): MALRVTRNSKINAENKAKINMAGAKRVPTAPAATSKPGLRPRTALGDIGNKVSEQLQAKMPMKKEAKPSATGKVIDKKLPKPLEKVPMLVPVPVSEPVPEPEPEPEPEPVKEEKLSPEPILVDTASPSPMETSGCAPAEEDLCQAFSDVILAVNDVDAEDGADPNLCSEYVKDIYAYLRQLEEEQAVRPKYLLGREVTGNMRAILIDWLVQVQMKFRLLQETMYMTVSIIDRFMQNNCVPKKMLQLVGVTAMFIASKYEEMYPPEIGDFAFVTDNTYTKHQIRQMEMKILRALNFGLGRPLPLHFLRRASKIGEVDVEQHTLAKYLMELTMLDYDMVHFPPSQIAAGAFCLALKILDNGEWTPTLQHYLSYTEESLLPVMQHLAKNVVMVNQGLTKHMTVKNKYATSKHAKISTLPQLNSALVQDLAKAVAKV

[42] = target: Vascular endothelial growth factor receptor 1 (Homo sapiens) (UniProt P17948); conditions: 1 uM
[43] = target: Tyrosine-protein kinase JAK2 (Homo sapiens) (UniProt O60674); conditions: 1 uM
[44] = target: Rho-associated protein kinase 2 (Homo sapiens) (UniProt O75116); conditions: 1 uM
[45] = target: Inhibitor of nuclear factor kappa-B kinase subunit beta (Homo sapiens) (UniProt O14920); conditions: 1 uM
[46] = target: Serine/threonine-protein kinase Chk1 (Homo sapiens) (UniProt O14757); conditions: 1 uM
[47] = target: Protein kinase C gamma type (Homo sapiens) (UniProt P05129); conditions: 1 uM
[48] = target: Tyrosine-protein kinase receptor UFO (Homo sapiens) (UniProt P30530); conditions: 1 uM
[49] = target: Tyrosine-protein kinase Fgr (Homo sapiens) (UniProt P09769); conditions: 1 uM
[50] = target: Dual specificity mitogen-activated protein kinase kinase 6 (Homo sapiens) (UniProt P52564); conditions: 1 uM

SMILES: CS(=O)(=O)Nc1cccc(-c2cnc(N)c(C(=O)N3CCC(O)CC3)n2)c1
- IC50 [2]: > 50000 nM

SMILES: CC(C)(NC(=O)c1nc(-c2cccc(OC(F)(F)F)c2)cnc1N)C1CCNCC1
- IC50 (LAD2 [1]): 1100 nM

SMILES: CC(C)(NC(=O)c1nc(-c2cccc3cn[nH]c23)cnc1N)C1CCNCC1
- inhibition at 1 µM (LAD2 [3]): 48%

SMILES: CC(C)n1cc(-c2cccc(-c3cnc(N)c(C(=O)N[C@H]4C5CC6CC4C[C@@](O)(C6)C5)n3)c2)cn1
- IC50 (LAD2 [1]): 220 nM

SMILES: CC(C)(NC(=O)c1nc(-c2cccc(-c3ccc(N)nc3)c2)cnc1N)C1CCNCC1
- Papp B→A [4]: 2.38 ×10⁻⁶ cm/s
- IC50 (LAD2 [1]): 560 nM

SMILES: CC(C)(NC(=O)c1nc(-c2ccc3c(c2)NC(=O)C3)cnc1N)C1CCNCC1
- inhibition at 1 µM (LAD2 [3]): 10%

SMILES: Cn1cc(-c2cccc(-c3cnc(N)c(C(=O)NC(C)(C)C4CCNCC4)n3)c2)cn1
- IC50 (LAD2 [1]): 550 nM

SMILES: Nc1ncc(-c2cccc(-c3cnn(CC(=O)O)c3)c2)nc1C(=O)N[C@H]1C2CC3CC1C[C@@](O)(C3)C2
- inhibition at 1 µM (LAD2 [3]): 43%

SMILES: CC(C)(NC(=O)c1nc(-c2ccc3cn[nH]c3c2)cnc1N)C1CCNCC1
- IC50 (LAD2 [1]): 860 nM

SMILES: COc1cncc(-c2cccc(-c3cnc(N)c(C(=O)NC(C)(C)C4CCNCC4)n3)c2)c1
- inhibition at 1 µM (LAD2 [3]): 65%

SMILES: Cn1cc(-c2cccc(-c3cnc(N)c(C(=O)N[C@H]4C5CC6CC4C[C@](O)(C6)C5)n3)c2)cn1
- IC50 (LAD2 [1]): 120 nM
- IC50 [2]: 20 nM

SMILES: Cn1cc(-c2cccc(-c3cnc(N)c(C(=O)N[C@H]4C5CC6CC4C[C@@](O)(C6)C5)n3)c2)cn1
- inhibition [5]: > 50%
- inhibition [6]: > 50%
- inhibition [7]: > 50%
- inhibition [8]: > 50%
- inhibition [9]: < 50%
- inhibition [10]: < 50%
- inhibition [11]: < 50%
- Activity (CHO): Non-toxic
- inhibition [12]: < 50%
- inhibition [13]: < 50%
- inhibition [14]: < 50%
- inhibition [15]: > 50%
- inhibition [16]: > 50%
- inhibition [17]: > 50%
- Papp B→A [4]: 13 ×10⁻⁶ cm/s
- inhibition [18]: < 50%
- solubility [19]: 25 µg/mL (≈ 56.2 µM)
- inhibition [20]: > 50%
- inhibition [21]: > 50%
- IC50 (LAD2 [1]): 90 nM
- inhibition [22]: < 50%
- inhibition [23]: > 50%
- inhibition [24]: > 50%
- inhibition [25]: > 50%
- inhibition [26]: > 50%
- inhibition [27]: < 50%
- inhibition [28]: < 50%
- logD [29]: 1.5
- inhibition [30]: > 50%
- inhibition [31]: < 50%
- inhibition [32]: < 50%
- inhibition [33]: > 50%
- inhibition [34]: > 50%
- inhibition [35]: < 50%
- Papp A→B [36]: 28 ×10⁻⁶ cm/s
- inhibition [37]: > 50%
- IC50 [38]: 325 nM
- inhibition [39]: < 50%
- IC50 [2]: 40 nM
- inhibition [40]: < 50%
- inhibition [41]: > 50%
- inhibition [42]: > 50%
- inhibition [43]: > 50%
- inhibition [44]: < 50%
- inhibition [45]: < 50%
- inhibition [46]: < 50%
- inhibition [47]: < 50%
- inhibition [48]: > 50%
- inhibition [49]: > 50%
- inhibition [50]: < 50%

SMILES: COCCn1cc(-c2cccc(-c3cnc(N)c(C(=O)N[C@H]4C5CC6CC4C[C@@](O)(C6)C5)n3)c2)cn1
- IC50 (LAD2 [1]): 180 nM

SMILES: COc1cccc(-c2cnc(N)c(C(=O)NC(C)(C)C3CCNCC3)n2)c1
- IC50 (LAD2 [1]): 1960 nM

SMILES: NCCn1cc(-c2cccc(-c3cnc(N)c(C(=O)N[C@H]4C5CC6CC4C[C@@](O)(C6)C5)n3)c2)cn1
- IC50 (LAD2 [1]): 1000 nM

SMILES: Nc1ncc(-c2ccc3cn[nH]c3c2)nc1C(=O)N[C@H]1C2CC3CC1C[C@](O)(C3)C2
- IC50 (LAD2 [1]): 400 nM

SMILES: CCn1cc(-c2cccc(-c3cnc(N)c(C(=O)N[C@H]4C5CC6CC4C[C@](O)(C6)C5)n3)c2)cn1
- IC50 (LAD2 [1]): 180 nM

Further molecules by falling IC50 (LAD2 [1]), results first:

- IC50 (LAD2 [1]): 180 nM
SMILES: Nc1ccc(-c2cccc(-c3cnc(N)c(C(=O)N[C@H]4C5CC6CC4C[C@@](O)(C6)C5)n3)c2)cn1

- IC50 (LAD2 [1]): 170 nM
SMILES: CCCn1cc(-c2cccc(-c3cnc(N)c(C(=O)N[C@H]4C5CC6CC4C[C@@](O)(C6)C5)n3)c2)cn1

- IC50 (LAD2 [1]): 160 nM
SMILES: NC(=O)Cn1cc(-c2cccc(-c3cnc(N)c(C(=O)N[C@H]4C5CC6CC4C[C@@](O)(C6)C5)n3)c2)cn1

- IC50 (LAD2 [1]): 150 nM
SMILES: Cc1cc(-c2cnn(C)c2)cc(-c2cnc(N)c(C(=O)N[C@H]3C4CC5CC3C[C@@](O)(C5)C4)n2)c1

- IC50 (LAD2 [1]): 140 nM
SMILES: Nc1ncc(-c2cccc(-c3cnn(CC(F)(F)F)c3)c2)nc1C(=O)N[C@H]1C2CC3CC1C[C@@](O)(C3)C2

- IC50 (LAD2 [1]): 140 nM
SMILES: COc1cc(-c2cnn(C)c2)cc(-c2cnc(N)c(C(=O)N[C@H]3C4CC5CC3C[C@@](O)(C5)C4)n2)c1

- IC50 (LAD2 [1]): 140 nM
SMILES: Nc1ncc(-c2cccc(-c3cnn(CCO)c3)c2)nc1C(=O)N[C@H]1C2CC3CC1C[C@](O)(C3)C2

- IC50 (LAD2 [1]): 120 nM
SMILES: Nc1ncc(-c2ccc3cn[nH]c3c2)nc1C(=O)N[C@H]1C2CC3CC1C[C@@](O)(C3)C2

- IC50 (LAD2 [1]): 120 nM
SMILES: Nc1ncc(-c2cccc(-c3cnn(CCO)c3)c2)nc1C(=O)N[C@H]1C2CC3CC1C[C@@](O)(C3)C2

- IC50 (LAD2 [1]): 110 nM
SMILES: CCn1cc(-c2cccc(-c3cnc(N)c(C(=O)N[C@H]4C5CC6CC4C[C@@](O)(C6)C5)n3)c2)cn1

- IC50 (LAD2 [1]): 100 nM
SMILES: Nc1ncc(-c2cccc(-c3cn[nH]c3)c2)nc1C(=O)N[C@H]1C2CC3CC1C[C@@](O)(C3)C2
